Active and inactive are the calls of the source. No cut-off for these calls is given here.
Legend:
Acetylcholinesterase = Acetylcholinesterase (Electrophorus electricus, UniProt O42275); test: Inhibition of electric eel AChE using acetylthiocholine iodide as substrate preincubated for 20 mins followed by substrate addition measured for 5 mins by spectrophotometric Ellman's method
[1] = biological target: T1, Amine oxidase [flavin-containing] A (Homo sapiens, UniProt P21397); test: Inhibition of human recombinant MAOA expressed in microsomes of baculovirus-infected insect cell using kynuramine as substrate preincubated for 20 mins followed by protein addition measured after 30 mins by fluorescence assay
T1 sequence (P21397 whole entry): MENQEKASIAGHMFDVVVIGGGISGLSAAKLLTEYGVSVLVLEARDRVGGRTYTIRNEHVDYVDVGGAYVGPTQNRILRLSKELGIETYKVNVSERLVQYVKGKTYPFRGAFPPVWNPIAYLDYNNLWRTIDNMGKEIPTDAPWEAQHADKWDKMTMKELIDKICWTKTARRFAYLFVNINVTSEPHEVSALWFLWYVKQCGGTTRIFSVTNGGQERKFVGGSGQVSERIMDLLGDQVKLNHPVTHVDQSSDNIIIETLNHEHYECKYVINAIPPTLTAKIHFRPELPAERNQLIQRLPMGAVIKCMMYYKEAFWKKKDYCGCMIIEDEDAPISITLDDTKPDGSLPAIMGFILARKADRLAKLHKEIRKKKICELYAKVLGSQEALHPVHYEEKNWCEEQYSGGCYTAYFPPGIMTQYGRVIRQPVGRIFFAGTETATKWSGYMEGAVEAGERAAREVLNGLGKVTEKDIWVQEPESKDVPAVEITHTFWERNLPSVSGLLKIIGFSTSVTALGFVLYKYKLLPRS
Method in brief: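 Recombinant human MAO A (baculovirus-infected insect cell microsomes) with kynuramine substrate; inhibitor preincubated 20 min at 37 °C, enzyme then added and incubated 30 min more. Fluorescence at ex/em 320/400 nm. Triplicates, three independent experiments.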

[2] = biological target: T2, Amine oxidase [flavin-containing] B (Homo sapiens, UniProt P27338); test: Inhibition of human recombinant MAOB expressed in microsomes of baculovirus-infected insect cell using kynuramine as substrate preincubated for 20 mins followed by protein addition measured after 30 mins by fluorescence assay
T2 sequence (P27338 whole entry): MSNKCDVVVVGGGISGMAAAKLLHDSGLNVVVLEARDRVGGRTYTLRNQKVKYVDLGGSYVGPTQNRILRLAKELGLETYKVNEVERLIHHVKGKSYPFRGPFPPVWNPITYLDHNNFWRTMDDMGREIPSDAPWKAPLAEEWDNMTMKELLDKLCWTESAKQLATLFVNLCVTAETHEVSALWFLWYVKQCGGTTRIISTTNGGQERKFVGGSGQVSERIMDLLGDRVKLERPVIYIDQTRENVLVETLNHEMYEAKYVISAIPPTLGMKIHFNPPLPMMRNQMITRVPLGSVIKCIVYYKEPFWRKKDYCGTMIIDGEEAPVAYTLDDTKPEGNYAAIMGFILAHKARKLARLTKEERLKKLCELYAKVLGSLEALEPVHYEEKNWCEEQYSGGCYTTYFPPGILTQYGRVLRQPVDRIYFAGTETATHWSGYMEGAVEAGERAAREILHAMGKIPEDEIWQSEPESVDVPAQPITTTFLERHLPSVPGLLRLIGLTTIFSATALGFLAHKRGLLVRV

[3] = biological target: Cholinesterase (Equus caballus) (UniProt P81908); test: Inhibition of equine serum BChE at 10 uM using butyrylthiocholine iodide as substrate preincubated for 20 mins followed by substrate addition measured for 5 mins by spectrophotometric Ellman's method relative to control
Chain of Cholinesterase (Equus caballus) (P81908 whole entry): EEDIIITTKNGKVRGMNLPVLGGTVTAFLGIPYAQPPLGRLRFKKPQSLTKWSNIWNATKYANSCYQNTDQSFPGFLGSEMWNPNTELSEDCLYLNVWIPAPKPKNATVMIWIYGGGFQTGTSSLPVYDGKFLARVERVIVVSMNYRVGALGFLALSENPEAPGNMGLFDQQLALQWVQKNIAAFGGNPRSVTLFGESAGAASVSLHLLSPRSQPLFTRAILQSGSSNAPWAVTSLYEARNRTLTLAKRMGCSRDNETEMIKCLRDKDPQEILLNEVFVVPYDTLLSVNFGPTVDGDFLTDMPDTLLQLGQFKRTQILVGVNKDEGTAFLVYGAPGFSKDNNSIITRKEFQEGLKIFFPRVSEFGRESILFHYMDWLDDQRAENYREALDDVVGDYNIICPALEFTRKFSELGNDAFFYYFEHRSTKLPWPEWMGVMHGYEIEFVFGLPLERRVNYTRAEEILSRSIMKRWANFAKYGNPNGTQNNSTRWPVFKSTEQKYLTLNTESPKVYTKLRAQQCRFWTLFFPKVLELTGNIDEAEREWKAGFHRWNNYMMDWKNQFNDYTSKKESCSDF
Method in brief: (§1)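 BChE from equine serum (13 U/mg), Ellman spectrophotometric method run in 96-well format. Seven inhibitor concentrations, 10^-4 to 10^-10 M, each in triplicate. IC50 from non-linear regression of response against log(concentration). […] Mean of three independent experiments.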

Cholinesterase = Cholinesterase (Equus caballus, UniProt P81908); test: Inhibition of equine serum BChE using butyrylthiocholine iodide as substrate preincubated for 20 mins followed by substrate addition measured for 5 mins by spectrophotometric Ellman's method; method in brief: as §1
Chain of Cholinesterase (P81908 whole entry): as above

SH-SY5Y [4] = test: Neuroprotective activity against oligomycin-A-induced oxidative injury in human SH-SY5Y cells assessed as increase in cell viability at 1 uM after 24 hrs by MTT assay; format: functional, cell-based
Method in brief: (§2)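 SH-SY5Y cells incubated 24 h with compound at 1 or 10 µM together with H2O2 300 µM, oligomycin-A 10 µM or rotenone 20 µM. Viability by MTT, as % of cells given neither insult nor compound. Triplicates, three repeats; mean ± SD; two-way ANOVA with Bonferroni post hoc test.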

SH-SY5Y [5] = test: Cytotoxicity against human SH-SY5Y cells assessed as inhibition of cell growth after 24 hrs by MTT assay; format: cell-based
Method in brief: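 SH-SY5Y cells exposed 24 h at 37 °C to 0.1, 1, 5, 10 and 50 µM; viability read by MTT at 570 nm versus untreated cells. […] Means ± SD, n = 3.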

SH-SY5Y [6] = test: Neuroprotective activity against oligomycin-A-induced oxidative injury in human SH-SY5Y cells assessed as increase in cell viability at 10 uM after 24 hrs by MTT assay; format: functional, cell-based; method in brief: as §2
[7] = Lipophilicity index, Log K of the compound at 1 mM by RP-HPLC method; format: physicochemical; details: 1000 µM
SH-SY5Y [8] = test: Neuroprotective activity against rotenone-induced oxidative injury in human SH-SY5Y cells assessed as increase in cell viability at 10 uM after 24 hrs by MTT assay; format: functional, cell-based; method in brief: as §2
SH-SY5Y [9] = test: Neuroprotective activity against rotenone-induced oxidative injury in human SH-SY5Y cells assessed as increase in cell viability at 1 uM after 24 hrs by MTT assay; format: functional, cell-based; method in brief: as §2
SH-SY5Y [10] = test: Neuroprotective activity against H2O2-induced oxidative injury in human SH-SY5Y cells assessed as increase in cell viability at 1 to 10 uM after 24 hrs by MTT assay; format: functional, cell-based; method in brief: as §2
[11] = Kinetic aqueous solubility of the compound in Tris-HCl buffer at pH 7.4 by turbidimetric method; format: physicochemical; details: buffer
Method in brief: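 DMSO stocks added in portions to 50 mM Tris-HCl pH 7.4 at room temperature. Light scattering read as UV absorbance increase at 580–780 nm; solubility from a bilinear fit of absorbance versus µL DMSO. Reported as logS (mol/L), mean ± SEM of three independent assays.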

Homo sapiens = species on record: Homo sapiens; test: Selectivity index, ratio of IC50 for human recombinant MAOA to IC50 for human recombinant MAOB

Chain of Acetylcholinesterase (O42275 whole entry): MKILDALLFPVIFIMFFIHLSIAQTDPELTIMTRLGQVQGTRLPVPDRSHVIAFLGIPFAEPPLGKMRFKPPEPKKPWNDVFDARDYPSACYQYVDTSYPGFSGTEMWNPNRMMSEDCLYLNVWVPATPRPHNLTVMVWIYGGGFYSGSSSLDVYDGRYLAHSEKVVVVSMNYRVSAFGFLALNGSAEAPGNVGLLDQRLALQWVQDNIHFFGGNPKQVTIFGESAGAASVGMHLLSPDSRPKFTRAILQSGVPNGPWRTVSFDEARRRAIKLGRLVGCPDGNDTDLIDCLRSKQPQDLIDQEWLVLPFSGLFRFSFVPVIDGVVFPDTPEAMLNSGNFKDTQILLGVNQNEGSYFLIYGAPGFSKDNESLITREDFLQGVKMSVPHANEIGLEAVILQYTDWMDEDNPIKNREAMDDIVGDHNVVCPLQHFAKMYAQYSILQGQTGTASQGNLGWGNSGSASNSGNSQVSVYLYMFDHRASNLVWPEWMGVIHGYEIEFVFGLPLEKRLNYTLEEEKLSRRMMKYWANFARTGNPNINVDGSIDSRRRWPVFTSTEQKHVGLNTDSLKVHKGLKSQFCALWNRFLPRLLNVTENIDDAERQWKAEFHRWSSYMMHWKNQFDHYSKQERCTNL

Row | SMILES | IC50 (Acetylcholinesterase) | IC50 [1] | IC50 [2] | inhibition [3] | IC50 (Cholinesterase) | other results
1 | Cc1c(C)c2ccc(OCC3CCN(C)CC3)cc2oc1=O | 680 nM | 16600 nM | 297 nM | 14% |  | 
2 | Cc1c(C)c2ccc(OCC3CCCN(Cc4ccc(Cl)cc4)C3)cc2oc1=O (racemic) | 2890 nM | 822 nM | 50 nM |  | 5900 nM | 
3 | COc1ccc(CN2CCCC(COc3ccc4c(C)c(C)c(=O)oc4c3)C2)cc1OC (racemic) | 2210 nM | 1720 nM | 90 nM |  | 6040 nM | Activity (SH-SY5Y [4]): inactive; IC50 (SH-SY5Y [5]): 10000 nM; Activity (SH-SY5Y [6]): inactive
4 | Cc1c(C)c2ccc(OCC3CCN(Cc4ccc(C#N)cc4)CC3)cc2oc1=O | 1810 nM | 10100 nM | 549 nM | 27% |  | 
5 | Cc1c(C)c2ccc(OC3CCN(CC(=O)c4ccccc4)CC3)cc2oc1=O | 3780 nM | 1960 nM | 114 nM | 45% |  | 
6 | Cc1c(C)c2ccc(OCCCN3CCc4ccccc4C3)cc2oc1=O | 1220 nM | 2680 nM | 298 nM |  | 950 nM | 
7 | CN(Cc1ccccc1)Cc1ccc(COc2ccc3c(CO)cc(=O)oc3c2)cc1 |  |  |  |  |  | log K [7]: 1.87
8 | Cc1c(C)c2ccc(OCC3CCCN(Cc4ccccc4)C3)cc2oc1=O (stereo in doubt; (+)-5b) | 1800 nM | 3840 nM |  |  | 2910 nM | 
9 | Cc1c(C)c2ccc(OCC3CCCN(Cc4cccc(Br)c4)C3)cc2oc1=O (single isomer, unassigned; (+)) [listing 1 of 2 here] | 3230 nM | 540 nM | 26 nM |  |  | 
10 | Cc1c(C)c2ccc(OCC3CCCN(Cc4cccc(Br)c4)C3)cc2oc1=O (racemic) |  |  |  | 30% |  | Activity (SH-SY5Y [8]): Active; Activity (SH-SY5Y [9]): Active; Activity (SH-SY5Y [4]): Active; Activity (SH-SY5Y [6]): Active; Activity (SH-SY5Y [10]): Active
11 | Cc1c(C)c2ccc(OCC3CCN(Cc4ccccc4)CC3)cc2oc1=O.Cl | 1660 nM | 2410 nM | 105 nM |  | 4720 nM | log(Kinetic_solubility) [11]: -4.25; Activity (SH-SY5Y [4]): inactive; log K [7]: 1.98; Activity (SH-SY5Y [6]): inactive
12 | Cc1c(C)c2ccc(OCC3CCCN(Cc4cccc(Br)c4)C3)cc2oc1=O (single isomer, unassigned; (-)) [listing 1 of 2 here] | 1720 nM | 1110 nM | 196 nM |  |  | 
13 | Cc1c(C)c2ccc(OCC3CCCN(Cc4cccc(Br)c4)C3)cc2oc1=O (single isomer, unassigned; (+)) [listing 2 of 2 here] |  |  |  | 36% |  | Ratio IC50 (Homo sapiens): 21
14 | Cc1c(C)c2ccc(OCC3CCCN(Cc4ccc(F)cc4)C3)cc2oc1=O (racemic) | 1460 nM | 1110 nM | 163 nM |  | 3690 nM | Activity (SH-SY5Y [9]): Active; Activity (SH-SY5Y [10]): Active
15 | Cc1c(C)c2ccc(OCC3CCCN(Cc4ccc(C#N)cc4)C3)cc2oc1=O (racemic) | 2800 nM | 4510 nM | 34 nM | 36% |  | Ratio IC50 (Homo sapiens): 133
16 | Cc1c(C)c2ccc(OCC3CCCN(Cc4ccccc4)C3)cc2oc1=O (racemic) |  |  |  |  |  | Activity (SH-SY5Y [8]): Active; Activity (SH-SY5Y [9]): Active; Activity (SH-SY5Y [4]): Active; Activity (SH-SY5Y [6]): Active; Activity (SH-SY5Y [10]): Active
17 | Cc1c(C)c2ccc(OC3CCN(Cc4ccc(C#N)cc4)CC3)cc2oc1=O | 970 nM | 1290 nM | 656 nM | 48% |  | Ratio IC50 (Homo sapiens): 2
18 | Cc1c(C)c2ccc(OC3CCN(Cc4ccc(Cl)cc4)CC3)cc2oc1=O | 1550 nM | 1590 nM | 876 nM | 29% |  | Ratio IC50 (Homo sapiens): 2
19 | CCCCN1CCC(Oc2ccc3c(C)c(C)c(=O)oc3c2)CC1 | 990 nM | 23900 nM | 1410 nM | 35% |  | 
20 | Cc1c(C)c2ccc(OCC3CCCN(Cc4ccccc4)C3)cc2oc1=O (single isomer, unassigned; (-)) | 780 nM | 2300 nM |  |  | 8080 nM | 
21 | Cc1c(C)c2ccc(OCCCCN3CCc4ccccc4C3)cc2oc1=O | 1150 nM | 2240 nM | 612 nM |  | 2610 nM | 
22 | Cc1c(C)c2ccc(OC3CCN(Cc4ccccc4)CC3)cc2oc1=O | 780 nM | 3590 nM | 445 nM |  | 9570 nM | 
23 | Cc1c(C)c2ccc(OCC3CCCN(Cc4cccc(Br)c4)C3)cc2oc1=O (single isomer, unassigned; (-)) [listing 2 of 2 here] |  |  |  | 26% |  | 
24 | Cc1c(C)c2ccc(OC3CCN(C)CC3)cc2oc1=O | 1300 nM | 11700 nM | 274 nM | 11% |  | 
25 | Cc1c(C)c2ccc(OCC3CCCN(Cc4cccc(Cl)c4)C3)cc2oc1=O (racemic) | 1170 nM | 980 nM | 36 nM |  | 4690 nM | IC50 (SH-SY5Y [5]): 13000 nM; Activity (SH-SY5Y [6]): inactive; Activity (SH-SY5Y [10]): Active
26 | Cc1c(C)c2ccc(OCC3CCN(Cc4cccc(Cl)c4)CC3)cc2oc1=O | 1030 nM | 700 nM | 89 nM |  | 6070 nM | Activity (SH-SY5Y [4]): inactive
27 | Cc1c(C)c2ccc(OCC3CCCN(Cc4ccc(S(C)(=O)=O)cc4)C3)cc2oc1=O (racemic) | 850 nM | 210 nM | 113 nM | 10% |  | 
28 | Cc1c(C)c2ccc(OC3CCN(Cc4cccc(Cl)c4)CC3)cc2oc1=O | 1080 nM | 870 nM | 285 nM | 28% |  | 
29 | Cc1c(C)c2ccc(OC3CCN(CCc4ccccc4)CC3)cc2oc1=O | 1650 nM | 12400 nM | 2490 nM |  | 1770 nM | 
